Experiments:
Rattus norvegicus = species: Rattus norvegicus; experiment: Inhibition of cyclooxygenase in Wistar rat peritoneal leukocytes at 50 ug/mL; format: cell-based
Outline: (§1)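 Peritoneal leukocytes (~85% PMNs) came from male Wistar rats (200-300 g) 16-20 h after ip 6% oyster glycogen and were used at 2.5 × 10^6 cells/mL in complete HBSS. The COX readout was supernatant TXB2 by radioimmunoassay (3H-TXB2 tracer, rabbit antiserum, 4 °C, 18 h).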

[1] = target: T1, Polyunsaturated fatty acid 5-lipoxygenase (Rattus norvegicus) (UniProt P12527); experiment: Inhibition of 5-lipoxygenase in Wistar rat peritoneal leukocytes at 50 ug/mL; format: cell-based
T1 sequence (whole entry): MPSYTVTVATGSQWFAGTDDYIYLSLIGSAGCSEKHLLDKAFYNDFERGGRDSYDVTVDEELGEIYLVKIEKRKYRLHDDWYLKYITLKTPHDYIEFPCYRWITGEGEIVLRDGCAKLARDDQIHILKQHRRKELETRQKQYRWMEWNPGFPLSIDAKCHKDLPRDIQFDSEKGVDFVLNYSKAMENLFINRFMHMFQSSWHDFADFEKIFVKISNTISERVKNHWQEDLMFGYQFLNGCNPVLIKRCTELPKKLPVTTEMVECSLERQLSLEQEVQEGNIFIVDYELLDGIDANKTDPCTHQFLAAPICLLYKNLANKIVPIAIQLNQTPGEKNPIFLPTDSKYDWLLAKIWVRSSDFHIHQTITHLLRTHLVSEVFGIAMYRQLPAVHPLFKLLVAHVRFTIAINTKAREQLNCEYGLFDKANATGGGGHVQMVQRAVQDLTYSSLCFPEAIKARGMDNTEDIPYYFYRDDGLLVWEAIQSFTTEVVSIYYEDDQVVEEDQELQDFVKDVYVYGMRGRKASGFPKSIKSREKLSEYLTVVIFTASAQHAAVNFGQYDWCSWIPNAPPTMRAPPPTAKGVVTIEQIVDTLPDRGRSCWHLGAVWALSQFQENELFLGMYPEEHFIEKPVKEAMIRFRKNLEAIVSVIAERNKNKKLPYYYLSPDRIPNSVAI
Outline: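 Leukocytes (~85% PMNs) were elicited in male Wistar rats (200-300 g) with ip 6% oyster glycogen and harvested 16-20 h later. Cells at 2.5 × 10^6/mL in complete HBSS were tested in triplicate, preincubated with the sample (in DMSO, or CHCl3 evaporated) for 10 min at 37 °C, then given A23187 for 10 min. Supernatant LTB4 was measured by RIA (3H-LTB4 tracer, rabbit antiserum, 18 h, 4 °C).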

[2] = Inhibition of cyclooxygenase in Wistar rat peritoneal leukocytes; format: cell-based; outline: as §1
[3] = target: T2, Polyunsaturated fatty acid 5-lipoxygenase (Rattus norvegicus, UniProt P12527); experiment: Inhibition of 5-lipoxygenase in Wistar rat peritoneal leukocytes; format: cell-based
T2 sequence (P12527 whole entry): T1 sequence (whole entry)
Outline: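 Male Wistar rat peritoneal leukocytes (~85% PMNs) elicited by ip 6% oyster glycogen, harvested 16-20 h later, and resuspended at 2.5 × 10^6 cells/mL in HBSS with 1.26 mM Ca2+ and 0.9 mM Mg2+. Triplicates were preincubated 10 min at 37 °C with the test agent, then stimulated 10 min with calcium ionophore A23187. Supernatant LTB4 was measured by radioimmunoassay using a 3H-LTB4 tracer and rabbit antiserum (4 °C, 18 h).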

[4] = Cell viability of Wistar rat peritoneal leukocytes by trypan blue exclusion method; format: cell-based, Leukocyte; conditions: read-out: Activity

Row | SMILES | inhibition (Rattus norvegicus) [%] | inhibition [1] [%] | IC50 [2] [µM] | IC50 [3] [µM] | viability [4] [%]
1 | COC(CO[C@@H]1O[C@H](CO)[C@@H](OC(=O)/C=C/c2ccc(O)c(O)c2)[C@H](O[C@@H]2O[C@@H](C)[C@H](O)[C@@H](O)[C@H]2O)[C@H]1O)c1ccc(O)c(O)c1 (some centres undefined) | 0 | 0 |  |  | 
2 | COc1ccc(-c2cc(=O)c3c(O)cc(O)cc3o2)cc1 [ACACETIN] | 69.5 | 77.6 | 77.5 | 123 | 
3 | C[C@@H]1O[C@@H](O[C@@H]2[C@@H](O)[C@H](OCCc3ccc(O)c(O)c3)O[C@H](CO)[C@H]2OC(=O)/C=C/c2ccc(O)c(O)c2)[C@H](O)[C@H](O)[C@H]1O | 0 | 0 |  |  | 
4 | Cc1cc(-c2ccc(/N=N/c3c(S(=O)(=O)O)cc4cc(S(=O)(=O)O)cc(N)c4c3O)c(C)c2)ccc1/N=N/c1c(S(=O)(=O)O)cc2cc(S(=O)(=O)O)cc(N)c2c1O [TRYPAN BLUE] |  |  |  |  | 95
5 | C=C1CC/C=C(\C)C(=O)[C@H](O)[C@@H]2[C@@H]1CC2(C)C [BUDDLEDIN B] | 47.9 | 49.3 | > 200 | > 200 | 
6 | C=C1CCC[C@H](C)C(=O)[C@H](OC(C)=O)[C@@H]2[C@@H]1CC2(C)C | 0 | 0 |  |  | 
7 | C[C@@H]1O[C@@H](O[C@@H]2[C@@H](O)[C@H](OCCc3ccc(O)c(O)c3)O[C@H](CO[C@@H]3OC[C@H](O)[C@H](O)[C@H]3O)[C@H]2OC(=O)/C=C/c2ccc(O)c(O)c2)[C@H](O)[C@H](O)[C@H]1O | 0 | 0 |  |  | 
8 | C[C@H]1O[C@H](O[C@@H]2[C@@H](O)[C@H](OCCc3ccc(O)c(O)c3)O[C@H](CO[C@H]3O[C@@H](CO)[C@H](O)[C@@H](O)[C@@H]3O)[C@H]2OC(=O)/C=C/c2ccc(O)c(O)c2)[C@@H](O)[C@@H](O)[C@@H]1O | 0 | 0 |  |  | 
9 | COc1ccc2c(c1)c(CC(=O)O)c(C)n2C(=O)c1ccc(Cl)cc1 | 100 | 0 |  |  | 
10 | CC(/C=C/C=C(\C)C(=O)O)=C\C=C\C=C(C)\C=C\C=C(/C)C(=O)O[C@H]1O[C@H](CO[C@@H]2O[C@H](CO)[C@@H](O)[C@H](O)[C@H]2O)[C@@H](O)[C@H](O)[C@H]1O [CROCETIN MONOGENTIBIOSYL ESTER] | 85.1 | 0 | 28.2 |  | 
11 | O=C(O)c1ccc(OCCn2ccnc2)cc1 | 89.6 | 0 |  |  | 
12 | C=C1CC/C=C(\C)C(=O)[C@H](OC(C)=O)[C@@H]2[C@@H]1CC2(C)C [BUDDLEDIN A] | 89.3 | 98 | 13.7 | 50.4 | 
13 | C/C1=C\CC(C)(C)/C=C/C(=O)/C(C)=C/CC1 | 0 | 0 |  |  | 
14 | CCn1c(=O)ccc2cc(COc3cc(F)cc(C4(OC)CCOCC4)c3)ccc21 | 47.8 | 100 |  |  | 
15 | O=C(/C=C/c1ccc(O)c(O)c1)O[C@H]1[C@H](O)[C@@H](O)[C@H](OCCc2ccc(O)c(O)c2)O[C@@H]1CO | 0 | 0 |  |  | 
16 | C=C1CC/C=C(\C)C(=O)C[C@@H]2[C@@H]1CC2(C)C [BUDDLEDIN C] | 9.5 | 16.4 | > 200 | > 200 | 
17 | CCC(OC)(c1cccc(OCc2ccc3ccccc3c2)c1)c1nccs1 (centres undefined) | 0 | 100 |  |  | 
18 | C[C@H]1O[C@H](O[C@@H]2[C@@H](O)[C@H](OCCc3ccc(O)c(O)c3)O[C@H](CO[C@H]3OCC(O)(CO)[C@@H]3O)[C@H]2OC(=O)/C=C/c2ccc(O)c(O)c2)[C@@H](O)[C@@H](O)[C@@H]1O (some centres undefined) | 0 | 0 |  |  | 

Source: ChEMBL document CHEMBL1144107, “Novel and known constituents from Buddleja species and their activity against leukocyte eicosanoid generation” (J Nat Prod, 1999)
